Source: paper PMC4423805 (Science (New York, N.Y.), 2015)

Tests used:
[1] = biological target: CBFβ-SMMHC binding to the RUNX1 Runt domain; assay: FRET assay of CBFβ-SMMHC binding to RUNX1 Runt domain; conditions: read-out: FRET IC50; 10 nM Cerulean-Runt domain and 10 nM Venus-CBFβ-SMMHC
Summary of the method: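 FRET binding assay with 10 nM Cerulean-RUNX1 Runt domain and 10 nM Venus-CBFβ-SMMHC titrated with test compound. Read-out is the emission intensity ratio at 525/474 nm. Untagged CBFβ (100 and 1000 nM) served as a dissociation reference. IC50 was fitted from the mean and SD of three independent measurements.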

CBFβ = assay: 15N-1H HSQC / STD NMR binding to CBFβ; conditions: upon addition of compound
Runt domain = assay: 15N-1H HSQC / STD NMR binding to Runt domain
[2] = Pharmacokinetics in mouse plasma; assay type: in vivo
[3] = Stability in liver microsomes; assay type: in vitro ADME
[4] = test system: primary human inv(16) AML samples; assay: Colony-forming units, primary inv; assay type: cell-based
Summary of the method: (§1)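 Colony-forming unit assays on CD34+ purified primary human cells treated with the test compound at set concentrations (5 and 10 μM cited for inv(16) samples): inv(16) AML, normal-karyotype AML, or cord blood. Colonies are expressed as percent of DMSO vehicle control. Assays were run in triplicate, with SD; significance by unpaired t-test.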

CBFβ-SMMHC = assay: Isothermal titration calorimetry; assay type: binding; conditions: read-out: dissociation constant (KD), ITC
Sequence of CBFβ-SMMHC (Q13951 1-165 limits assumed): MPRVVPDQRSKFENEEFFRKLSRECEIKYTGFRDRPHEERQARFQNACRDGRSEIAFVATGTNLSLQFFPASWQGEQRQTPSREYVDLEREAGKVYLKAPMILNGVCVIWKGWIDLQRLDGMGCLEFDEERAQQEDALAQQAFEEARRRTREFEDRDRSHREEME

ME-1 cells = assay: Annexin V and 7AAD viability staining, ME-1; assay type: cell-based, human; conditions: read-out: ME-1 cell growth IC50, 48 hours
Summary of the method: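 ME-1 inv(16) cells exposed to the test compound across a dose range for 48 hours, then scored by annexin V and 7AAD viability staining. Values are normalized to the DMSO-treated group. Each point is the mean of triplicate experiments, with SD.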

[5] = test system: normal human bone marrow cells; assay: MTT assay, normal human bone marrow cells; assay type: cell-based; conditions: read-out: IC50 in normal human bone marrow cells, 48 hours
Summary of the method: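 Normal human bone marrow cells treated with a dose range of test compound for 48 hours and assessed by MTT conversion. Values are normalized to the DMSO-treated group. Each point is the mean of triplicate experiments, with SD.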

[6] = test system: 11 human leukemia cell lines; assay: Panel of 11 human leukemia cell lines; assay type: cell-based
CBFβ-SMMHC-RUNX1 binding = assay: Coimmunoprecipitation of CBFβ-SMMHC-RUNX1 in ME-1 cells; assay type: cell-based, human; conditions: 1 μM, 6 hours
Summary of the method: (§2)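 ME-1 cells treated with 1 μM test compound for 3 and 6 hours. RUNX1 association with CBFβ and with CBFβ-SMMHC was assessed by coimmunoprecipitation, and binding was quantified from three experiments.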

CBFβ-RUNX1 binding = assay: Coimmunoprecipitation of CBFβ-RUNX1 in ME-1 cells; assay type: cell-based, human; conditions: 1 μM
Summary of the method: as §2

[7] = test system: RUNX1, CBFβ, and CBFβ-SMMHC; assay: Protein stability of RUNX1, CBFβ and CBFβ-SMMHC; assay type: cell-based
[8] = test system: RUNX1 occupancy at RUNX3, CSF1R, and CEBPA promoters; assay: Chromatin immunoprecipitation of RUNX1 occupancy, ME-1 cells; assay type: cell-based, human; conditions: 6 hours
Summary of the method: (§3)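 Chromatin immunoprecipitation of RUNX1 at the RUNX3, CSF1R and CEBPA loci in ME-1 and U937 cells treated with 1 μM test compound for 6 hours. Occupancy is expressed as fold enrichment relative to DMSO-treated cells. Data are means of triplicate experiments with SD; significance by unpaired t-test.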

[9] = test system: RUNX1 occupancy at RUNX3, CSF1R, and CEBPA promoters; assay: Chromatin immunoprecipitation of RUNX1 occupancy, U937 cells; assay type: cell-based, human; conditions: inv(16)-negative U937 cells, 1 μM
Summary of the method: as §3

[10] = test system: expression of RUNX3, CSF1R, and CEBPA; assay: qRT-PCR expression of RUNX1 target genes, ME-1 cells; assay type: cell-based, human; conditions: 6 or 12 hours
Summary of the method: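 qRT-PCR of RUNX3, CSF1R, CEBPA and control gene PIN1 in ME-1 and U937 cells treated with 1 μM test compound for 6 and 12 hours. Expression is normalized to the DMSO control group. Data are means of triplicate experiments with SD; significance by unpaired t-test.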

[11] = test system: Cbfb+/MYH11:Ras+/G12D leukemic cells; assay: inv; assay type: in vivo, mouse; conditions: 200 mg/kg of body weight per day for 10 days, days 5 to 15 posttransplantation
Summary of the method: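 Mice (n = 11 per group) were transplanted with 2 × 10^3 Cbfb+/MYH11;Ras+/G12D leukemic cells. After 5 days for engraftment, they received DMSO vehicle or 200 mg/kg/day test compound for 10 days (days 5–15 post-transplant). Disease latency was followed by Kaplan-Meier survival.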

[12] = Toxicity after 7 days of administration; assay type: in vivo
[13] = test system: primary human inv(16) AML samples; assay: Viability; assay type: cell-based; conditions: 48 hours, 5 and 10 μM
Summary of the method: (§4)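 Primary human AML cells treated with test compound at set concentrations for 48 hours, and viability read by annexin V/7AAD relative to DMSO vehicle. Inv(16) material comprised four CD34+ purified samples; normal-karyotype AML samples were used as given. Each sample was the average of duplicate treatments, with mean and SD across samples.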

[14] = test system: primary human AML samples with normal karyotype; assay: Viability; assay type: cell-based; conditions: 48 hours
Summary of the method: as §4

[15] = test system: primary human AML samples with normal karyotype; assay: Colony-forming units, normal karyotype AML samples; assay type: cell-based
Summary of the method: as §1

CD34+ cord blood cells = assay: Colony-forming units, CD34+ cord blood cells; assay type: cell-based, human
Summary of the method: as §1

[16] = biological target: RUNX1, endogenous in ME-1 cells (human (endogenous in ME-1)) (UniProt Q01196); assay: co-IP
Sequence of RUNX1, endogenous in ME-1 cells (human (endogenous in ME-1)) (Q01196 whole entry): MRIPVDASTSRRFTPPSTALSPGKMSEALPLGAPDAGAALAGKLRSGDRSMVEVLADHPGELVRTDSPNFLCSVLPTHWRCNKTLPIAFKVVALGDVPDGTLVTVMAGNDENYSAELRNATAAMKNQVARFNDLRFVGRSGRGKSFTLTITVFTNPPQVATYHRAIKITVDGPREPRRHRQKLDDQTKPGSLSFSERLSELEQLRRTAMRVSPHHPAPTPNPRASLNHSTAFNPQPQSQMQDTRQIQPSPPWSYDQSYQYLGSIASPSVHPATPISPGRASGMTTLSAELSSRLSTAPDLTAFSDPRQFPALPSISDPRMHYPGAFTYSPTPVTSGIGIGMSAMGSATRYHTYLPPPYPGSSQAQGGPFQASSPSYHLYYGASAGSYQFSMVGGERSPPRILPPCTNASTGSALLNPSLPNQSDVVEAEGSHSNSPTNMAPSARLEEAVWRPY

Molecule: COc1ccc2nc(-c3ccccn3)[nH]c2c1 [AI-4-57]
- IC50 [1]: 22000 ± 8000 nM
- chemical shift changes in HSQC spectrum of CBFβ (CBFβ): chemical shift perturbations
- interaction with Runt domain by NMR (Runt domain): No interaction was observed
- half-life (t½) [2]: 0.617 h

Molecule: FC(F)(F)Oc1ccc2nc(-c3ccccn3)[nH]c2c1 [AI-10-47]
- IC50 [1]: 2000 ± 30 nM
- stability in liver microsomes [3]: reduced the metabolic liability
- change in CFUs of inv(16) AML cells [4]: no change

Molecule: AI-10-49
- IC50 [1]: 260 ± 10 nM
- Kd (CBFβ-SMMHC): 168 nM
- IC50 (ME-1 cells): 600 nM
- IC50 [5]: > 25000 nM
- half-life (t½) [2]: 6.33 h
- sensitivity of leukemia cell line panel [6]: ME-1 cells were the only cell line highly sensitive
- dissociation of RUNX1 from CBFβ-SMMHC (CBFβ-SMMHC-RUNX1 binding): 90%
- effect on CBFβ-RUNX1 association (CBFβ-RUNX1 binding): only a modest effect
- stability of RUNX1, CBFβ, and CBFβ-SMMHC [7]: not affected
- RUNX1 occupancy at CEBPA promoter ([8]; 1 μM, relative to DMSO): 8 fold
- RUNX1 occupancy at CSF1R promoter ([8]; 1 μM, relative to DMSO): 2.2 fold
- RUNX1 occupancy at RUNX3 promoter ([8]; 1 μM, relative to DMSO): 8 fold
- RUNX1 occupancy at control loci [8]: no enrichment was observed
- RUNX1 occupancy increase in U937 cells [9]: Neither
- expression of RUNX3, CSF1R, and CEBPA ([10]; 1 μM): increased expression
- expression of control gene PIN1 [10]: no effect
- median latency (survival) [11]: 61 days
- toxicity [12]: no evidence of toxicity
- viability of inv(16) patient cells [13]: reduced
- viability of normal karyotype AML samples [14]: not affected
- inhibition of CFUs of inv(16) AML cells ([4]; 5 μM): 40%
- inhibition of CFUs of inv(16) AML cells ([4]; 10 μM): 60%
- change in CFUs of AML cells with normal karyotype [15]: no change
- change in CFUs of CD34+ cord blood cells (CD34+ cord blood cells): no change

Molecule: CBFβ-SMMHC, endogenous in ME-1 cells
- percent dissociation with AI-10-49 (1 μM, 6 hours) [16]: 90%
